# Results published in ChEMBL document CHEMBL1123519, “Chemically stable homocinnamyl analogues of the leukotrienes: synthesis and preliminary biological evaluation” (J Med Chem, 1986).
# Active and inactive are the calls of the source. The rule behind the calls is not given here.
# Key:
# Cavia porcellus [1] = species on record: Cavia porcellus; experiment: Compound was evaluated for its activity in vitro with use of isolated guinea pig tracheal spiral strips in the presence (control ); type: functional; details: Trachea
# Summary of the method: (§1)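 Guinea pig tracheal strips held at 2 g resting tension and stabilized 60 min, with bath fluid changed every 15 min. Contraction to carbachol 30 μM, wash, then restabilized 60 min. Cumulative agonist concentration-response curves were run, with responses expressed as % of carbachol maximum. L-cysteine 3 mM or L-serine borate 45 mM was preincubated 30 min. EC50 was derived by linear regression, and significance by paired t test (p<0.05).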
# Cavia porcellus [2] = species on record: Cavia porcellus; experiment: Compound was tested for FPL-55712 sensitivity in the absence of metabolic inhibitors; Yes; type: functional, organism-based
# Summary of the method: (§2)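 Guinea pig tracheal strips at 2 g resting tension, stabilized 60 min, carbachol (30 μM) reference contraction, restabilized 60 min. FPL-55712 10 μM was preincubated 30 min before cumulative agonist curves, without metabolic inhibitors. EC50 values were compared with and without antagonist by Student's paired t test (p<0.05). Kb was obtained by the Furchgott method.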
# Cavia porcellus [3] = species on record: Cavia porcellus; experiment: Compound was tested for inhibition of LTE4 (8 nM)-induced contraction of isolated guinea pig trachea at 10 mM concentration.; type: functional; details: in the assay text read “10 µM” for “10 mM”
# Summary of the method: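 Isolated guinea pig trachea contracted with LTE4 8 nM. Analogue present in the bath, and inhibition of the LTE4 contraction expressed as percent.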
# Cavia porcellus [4] = species on record: Cavia porcellus; experiment: Compound was evaluated for its activity in vitro with use of isolated guinea pig tracheal spiral strips in the presence of L-cysteine (3 mM); type: functional; details: Trachea; summary of the method: as §1
# Cavia porcellus [5] = species on record: Cavia porcellus; experiment: Compound was evaluated for its activity in vitro with use of isolated guinea pig tracheal spiral strips in the presence of L-serine borate (45 mM); type: functional; details: Trachea; summary of the method: as §1
# Cavia porcellus [6] = species on record: Cavia porcellus; experiment: Compound was evaluated for its activity in vitro with use of isolated guinea pig tracheal spiral strips in the presence (control ); Not active; type: functional, Trachea; summary of the method: as §1
# Cavia porcellus [7] = species on record: Cavia porcellus; experiment: Compound was tested for FPL-55712 sensitivity in the absence of metabolic inhibitors; No sensitivity.; type: functional, organism-based; summary of the method: as §2
Compound,EC50 (Cavia porcellus [1]) [µM],EC50 (Cavia porcellus [5]) [µM],also measured
CCCCCCCc1ccc(C/C=C/[C@H](SCC(N)C(=O)O)[C@H](O)CCCC(=O)O)cc1 (some centres not stated),1.7,,
CCCCCCOc1ccc(C/C=C/[C@H](SC[C@H](N)C(=O)NCC(=O)O)[C@H](O)CCCC(=O)O)cc1,9.1,,Sensitivity (Cavia porcellus [2]): Active
CCCCCCCc1ccccc1C/C=C/[C@H](SCC(N)C(=O)O)[C@H](O)CCCC(=O)O (some centres not stated),,,Inhibition (Cavia porcellus [3]): 28%
CCCCC/C=C\C\C=C/C=C/C=C/[C@@H](SC[C@H](N)C(=O)NCC(=O)O)[C@@H](O)CCCC(=O)O [LEUKOTRIENE D4],0.00392,,EC50 (Cavia porcellus [4]): 0.000513 µM
CCCCCCCc1ccccc1C/C=C/[C@H](SC[C@H](N)C(=O)NCC(=O)O)[C@H](O)CCCC(=O)O,,,EC50 (Cavia porcellus [4]): 1.87 µM
CCCCCCCc1cccc(C/C=C/[C@H](SC[C@H](N)C(=O)NCC(=O)O)[C@H](O)CCCC(=O)O)c1,,,EC50 (Cavia porcellus [4]): 4.77 µM
CCCCC/C=C/c1cccc(C/C=C/[C@H](SC[C@H](N)C(=O)NCC(=O)O)[C@H](O)CCCC(=O)O)c1,13,,
CCCCCCCc1ccc(C/C=C\[C@@H](SC[C@H](N)C(=O)NCC(=O)O)[C@@H](O)CCCC(=O)O)cc1,2.68,,EC50 (Cavia porcellus [4]): 0.251 µM
CCCCCCCc1ccc(C/C=C/[C@H](SCC(NC(=O)CCC(N)C(=O)O)C(=O)NCC(=O)O)[C@H](O)CCCC(=O)O)cc1 (some centres not stated),0.574,0.0745,
CCCCCCCc1cccc(C/C=C/[C@H](SCC(N)C(=O)O)[C@H](O)CCCC(=O)O)c1 (some centres not stated),4.83,,
CCCCCCCc1cccc(C/C=C/[C@H](SCC(NC(=O)CCC(N)C(=O)O)C(=O)NCC(=O)O)[C@H](O)CCCC(=O)O)c1 (some centres not stated),1.36,0.447,
CCCCCCOc1cccc(C/C=C/[C@H](SC[C@H](N)C(=O)NCC(=O)O)[C@H](O)CCCC(=O)O)c1,,,Inhibition (Cavia porcellus [3]): 24%; EC50 (Cavia porcellus [6]): Not Active
CCCCC/C=C/c1ccc(C/C=C/[C@H](SCC(NC(=O)CCC(N)C(=O)O)C(=O)NCC(=O)O)[C@H](O)CCCC(=O)O)cc1 (some centres not stated),3.82,0.451,
CCCCCCOc1ccc(C/C=C/[C@H](SCC(NC(=O)CCC(N)C(=O)O)C(=O)NCC(=O)O)[C@H](O)CCCC(=O)O)cc1 (some centres not stated),1.28,0.256,Sensitivity (Cavia porcellus [7]): No sensitivity
CCCCCCCc1ccccc1C/C=C/[C@H](SCC(NC(=O)CCC(N)C(=O)O)C(=O)NCC(=O)O)[C@H](O)CCCC(=O)O (some centres not stated),18.6,18.4,
CCCCCCOc1ccccc1C/C=C/[C@H](SC[C@H](N)C(=O)NCC(=O)O)[C@H](O)CCCC(=O)O,,,Inhibition (Cavia porcellus [3]): 18%; EC50 (Cavia porcellus [6]): Not Active
